Screening data: PubChem BioAssay, Broad Institute
CaV13 FRET inh: Disruptors of the CACNA1D IQ motif to Ca2+-dependent inactivation inhibitor domain association, primary screening, Förster resonance energy transfer in intact living …; HEK cells, CFP/YFP FRET ICDI-IQ, plate reader, 10 min; percent FRET-ratio fall versus neutral wells; inhibition, % at 12.3 µM; actives 0.098% (n = 340,000); AID 743397;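 active means mean replicate inhibition of at least 30% and at least 1% of replicates passing that level; inconclusive means only one of the two criteria is met; inactive means neither criterion is met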;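 further: 0% = median of the neutral control wells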
DENV2 CPE: inhibitors of DENV2 cytopathic effect; DENV2-infected cells, cytopathic effect rescue, plate reader; CPE inhibition, % at 9.99 µM; actives 1.7% (n = 350,000); in the data active means CPE inhibition above about 20%, passing the limit was not always enough; inconclusive means no clear call, values can overlap the other calls; tested in BHK-21 cells;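 further: 0% = median of neutral control wells and 100% = median of positive control wells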
S100A4 inh HTS: blocks human S100A4 binding to myosin IIA peptide; P26447; S100A4/TAMRA-MyoIIA peptide fluorescence polarization; inhibition, % at 10.7 µM; actives 0.14% (n = 360,000); AID 652163;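 active means mean inhibition of at least 70% across replicates, with every replicate also reaching that level; inconclusive means mean inhibition reaches 70% but some replicates fall short; inactive means mean inhibition below 70%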
Target sequence (P26447 whole entry, looked up): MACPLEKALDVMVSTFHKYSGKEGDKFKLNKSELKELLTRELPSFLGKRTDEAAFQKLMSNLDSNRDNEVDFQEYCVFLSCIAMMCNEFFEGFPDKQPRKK
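Test system: S100A4 monomer protein; Medium: HEPES pH 7.2 with CaCl2, KCl, NaCl, DTT, Triton; Probe or stimulus: TAMRA-labelled myosin IIA heavy-chain peptide probe, 5 nM; Doses: one dose per compound; Times: polarization read 5 min after assay mix addition, stable 5–60 min; Benchmarks: neutral control DMSO, positive control TFP.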
SIRT5 inh: inhibitors of human sirtuin-5 desuccinylase; Purified SirT5, succinyl-peptide AMC, trypsin-coupled fluorescence; inhibition, % at 15 µM; actives 1.1% (n = 330,000); AID 652115; Q9NXA8; in the data active means inhibition above about 15%; inconclusive means no clear call, values can overlap the other calls
Target sequence (Q9NXA8 whole entry, looked up): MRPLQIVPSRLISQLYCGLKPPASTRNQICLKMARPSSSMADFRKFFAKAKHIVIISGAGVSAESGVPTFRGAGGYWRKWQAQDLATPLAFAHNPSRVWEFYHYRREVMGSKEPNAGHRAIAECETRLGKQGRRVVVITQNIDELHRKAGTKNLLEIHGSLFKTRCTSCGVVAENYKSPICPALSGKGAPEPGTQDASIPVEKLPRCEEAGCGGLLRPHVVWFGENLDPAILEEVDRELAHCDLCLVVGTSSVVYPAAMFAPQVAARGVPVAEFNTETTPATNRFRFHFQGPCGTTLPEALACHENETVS
MLL AF4-AF9 inh: MLL-AF4/AF9 protein interaction inhibition | inhibition, % at 10 µM | AID 651704 | actives 0.47% (n = 350,000) | AlphaScreen, biotin-AF4 peptide binding to FLAG-AF9;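 active means every replicate reaching a set inhibition limit, whatever the replicate mean, cut at about 25% in these data; inconclusive means mean inhibition reaches that limit but some replicates miss it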;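 further: 0% = plate neutral control median and 100% = total signal loss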
Starred values were filed as active, the others as inactive; ? = inconclusive; · = no result given. Only some compounds are listed: those with a hit (about 2.7% of all), similar ones and a draw of the others.

SMILES	CaV13 FRET inh	DENV2 CPE	S100A4 inh HTS	SIRT5 inh	MLL AF4-AF9 inh
C[C@H](CO)N1C[C@H](C)[C@H](CN(C)Cc2ccncc2)Oc2c(NC(=O)Nc3ccc(F)cc3)cccc2C1=O	·	-1	-2	0	-2
C[C@@H]1CN([C@@H](C)CO)C(=O)Cc2cc(NC(=O)Nc3ccc(F)cc3)ccc2O[C@H]1CN(C)C(=O)NC1CCCCC1	·	-3	16	-2	0
C[C@@H]1CN([C@H](C)CO)C(=O)c2c(c3ccccc3n2C)-c2ccccc2CO[C@H]1CN(C)C(=O)Cc1ccccc1	-10	-2	0	1	4
CC(C)(O)c1[nH]c2ccc(C#N)cc2c1C(C)(C)O	-7	10	-3	·	46*
COc1ccc(NS(=O)(=O)c2cc(NC(=O)CCNC(=O)c3ccco3)ccc2OC)cc1	-13	-5	-4	-4	25*
C[C@@H]1CN([C@@H](C)CO)C(=O)Cc2cc(NS(=O)(=O)c3ccccc3)ccc2O[C@@H]1CN(C)S(C)(=O)=O	·	24*	-10	1	-2
Cc1ccc(S(=O)(=O)Nc2ccc3c(c2)C(=O)N([C@@H](C)CO)C[C@@H](C)[C@H](CN(C)C(=O)Nc2cccc4ccccc24)OCCCC[C@@H](C)O3)cc1	·	-1	-3	7	-7
CCCCn1c(N)c(N(CC(C)C)C(=O)CSCc2ccc(Cl)c(Cl)c2)c(=O)[nH]c1=O	-14	5	-3	17*	-1
Cc1cccc(S(=O)(=O)N2CCCCN3[C@H](CO)[C@H](c4ccc(-c5ccccc5)cc4)[C@@H]3C2)c1	·	-4	7	-1	-4
CCNC(=O)[C@@H]1[C@@H](CO)[C@@H]2Cn3c(ccc(-c4ccc(F)cc4)c3=O)[C@@H]2N1Cc1ccccc1F	·	0	57	-9	4
CC(OC(=O)c1ccc(C(C)(C)C)cc1)C(=O)NC1CCCCC1C (configuration not stated)	-3	-6	2	-4	3
COc1ccc(C#Cc2ccc3c(c2)O[C@@H](CN(C)S(=O)(=O)c2ccccc2F)[C@@H](C)CN([C@H](C)CO)S3(=O)=O)cc1	·	0	-34	12	-1
O=C(c1cccnc1)N1CCCCN2[C@@H](CO)[C@@H](c3ccc(C#Cc4ccccc4)cc3)[C@@H]2C1	·	16	-7	-3	8
COc1cccc(CN(CCC(C)C)S(=O)(=O)c2cc(Br)ccc2Br)c1	-6	-10	8	28*	-7
Cc1noc(C)c1S(=O)(=O)N(C)C[C@H]1Oc2ccc(NC(=O)Cn3cnnn3)cc2CC(=O)N([C@H](C)CO)C[C@H]1C	·	-7	4	28*	-2
COCC(=O)N(C)C[C@@H]1Oc2cc(C#CCN(C)C)ccc2S(=O)(=O)N([C@@H](C)CO)C[C@H]1C	·	-10	0	-5	-2
CC(C)CC#Cc1ccc2c(c1)O[C@H](CN(C)C(=O)Cc1ccccc1)[C@@H](C)CN([C@@H](C)CO)S2(=O)=O	·	-17	2	2	-1
CCc1nc2ccc(C(=O)NCc3ccccc3OC)cn2c1N(C)Cc1ccc(N(C)C)cc1	-2	-4	-5	-1	26*
COc1ccc(NC(=O)N(C)C[C@@H]2OCCCC[C@@H](C)Oc3ccc(NS(=O)(=O)c4ccc(Cl)cc4)cc3C(=O)N([C@H](C)CO)C[C@@H]2C)cc1	·	-1	139*	5	0
C/C=C/c1ccc2c(c1)O[C@H](CN(C)C(=O)C1CCOCC1)[C@@H](C)CN([C@H](C)CO)S2(=O)=O	·	?	3	1	0
CCC(=O)Nc1ccc2c(c1)OC[C@@H](C)N(C(=O)CN1CCOCC1)C[C@H](C)[C@@H](OC)CN(C)C2=O	·	12	2	-1	0
CCC(C)NC(=S)Nc1ccc2nc(N3CCN(CC)CC3)cc(C)c2c1 (configuration not stated)	-13	-4	1	-2	11
CCCN1C[C@H](C)[C@@H](OC)CN(C)C(=O)c2ccc(NC(=O)c3ccccc3)cc2OC[C@@H]1C	·	23*	3	·	-3
CCCC(=O)Nc1ccc2c(c1)C(=O)N(C)C[C@H](OC)[C@H](C)CN(Cc1cncnc1)[C@@H](C)CO2	·	7	13	0	0
C[C@@H]1CCCCO[C@H](CN(C)Cc2ccncc2)[C@H](C)CN([C@H](C)CO)C(=O)c2cc(NC(=O)Nc3ccc4c(c3)OCO4)ccc2O1	·	-1	14	2	21
SMILES	CaV13 FRET inh	DENV2 CPE	S100A4 inh HTS	SIRT5 inh	MLL AF4-AF9 inh
COc1cccc(CN2[C@@H](CO)[C@H](c3ccccc3)C23CN(C(=O)C2CCCCC2)C3)c1	·	-15	0	0	1
CC(C)CC#Cc1ccc2c(c1)O[C@H](CN(C)Cc1cccnc1)[C@@H](C)CN([C@@H](C)CO)S2(=O)=O	·	·	·	18*	·
COC(=O)C1=C(C)N(Cc2ccccc2C(F)(F)F)C(=NCc2ccc(C(F)(F)F)cc2)NC1c1ccccc1 (configuration not stated)	-3	-3	-3	-1	·
COCC(=O)N(C)C[C@H]1Oc2ncc(-c3ccccc3F)cc2C(=O)N([C@H](C)CO)C[C@@H]1C	·	-1	-6	0	-2
CN1c2ccc(C#Cc3cccnc3)cc2[C@@H]2[C@@H](CCN2S(=O)(=O)c2ccccc2F)[C@@H]1CO	·	-18	120*	-26	0
C[C@@H]1CN([C@H](C)CO)C(=O)c2cc(NC(=O)Nc3ccc4c(c3)OCO4)ccc2O[C@H]1CN(C)C(=O)Nc1ccc(C(F)(F)F)cc1	·	5	-12	-2	5
COc1ccc(S(=O)(=O)Nc2ccc3c(c2)C(=O)N([C@@H](C)CO)C[C@@H](C)[C@@H](CN(C)Cc2ccc(C(=O)O)cc2)OCCCC[C@H](C)O3)cc1	·	26*	2	6	-2
Cc1noc(C)c1NC(=O)Nc1ccc2c(c1)C(=O)N([C@@H](C)CO)C[C@H](C)[C@@H](CN(C)Cc1ccc(-c3ccccc3)cc1)O2	·	4	-5	6	9
C[C@H](CO)N1C[C@H](C)[C@@H](CN(C)C(=O)Nc2ccc3c(c2)OCO3)Oc2ccc(NS(C)(=O)=O)cc2CC1=O	·	31*	1	4	-6
CCNC(=O)C[C@H]1CC[C@H]2[C@@H](COC[C@H](O)CN2Cc2ccc(Cl)c(Cl)c2)O1	·	109*	4	-3	2
Cc1noc(C)c1NC(=O)N(C)C[C@@H]1Oc2ccc(NS(=O)(=O)c3ccccc3)cc2CC(=O)N([C@@H](C)CO)C[C@@H]1C	·	-2	8	-3	-1
CCOC1=C2CN(S(=O)(=O)c3ccc(C)cc3)[C@H](c3ccc(CC)cc3)C[C@@H]2N(S(=O)(=O)c2ccc(C)cc2)[C@H](c2ccccc2)C1	-5	95*	-3	-1	-2
O=C(O)c1ccc(N/N=C/C2=C(N3CCOCC3)C(=C\c3ccccc3)/CC2)cc1	-2	-5	-14	19*	2
COc1ccccc1-c1ccc([C@H]2[C@@H](CO)N(C(=O)C3CCCC3)[C@H]2C#N)cc1	·	36*	1	-3	-1
C[C@H](NC(=O)c1nc[nH]c1C(=O)NCC(=O)OCc1ccccc1)C(=O)OC(C)(C)C	18	4	29	3	-5
CC#CC[N+](C)(C)CCCCCCCC	-3	1	0	25*	-2
